{"source": "ChEMBL document CHEMBL3352728", "about": "“Synthesis and biological evaluation of 1,2,3-triazole linked aminocombretastatin conjugates as mitochondrial mediated apoptosis inducers” (Bioorg Med Chem, 2014)", "key": {"A549 [1]": {"system": "A549", "assay": "Induction of apoptosis in human A549 cells assessed as nuclear fragmentation at 25 nM incubated for 48 hrs by Hoechst staining based fluorescent microscopy", "assay_type": "functional, cell-based", "how_it_was_run": "(§1)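 A549 cells, 10,000 per coverslip, cultured 24 h, then exposed to 25 nM for 48 h. Stained with Hoechst 33258 (0.5 mg/mL) for 30 min at 37 °C and washed in PBS. Random fields imaged by fluorescence microscopy and scored qualitatively for chromatin condensation, nuclear fragmentation and apoptotic bodies.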"}, "A549 [2]": {"system": "A549", "assay": "Induction of cell cycle arrest in human A549 cells assessed as accumulation at G0/G1 phase at 50 nM after 48 hrs by propidium iodide staining based flow cytometry (reference value: 87.75%)", "assay_type": "functional"}, "A549 [3]": {"system": "A549", "assay": "Induction of DNA fragmentation in human A549 cells at 25 nM incubated for 48 hrs by agarose gel electrophoresis method", "assay_type": "functional, cell-based", "how_it_was_run": "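A549 cells (1×10^6) plated for 24 h, then exposed to 25 nM for 48 h. Cells pelleted and lysed. Lysate treated with SDS and RNase A for 2 h at 56 °C, then proteinase K for 2 h at 37 °C. DNA precipitated with ammonium acetate and cold ethanol, redissolved in TE buffer, and laddering run on 2% agarose gel.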"}, "A549 [4]": {"system": "A549", "assay": "Induction of apoptosis in human A549 cells assessed as apoptotic bodies level at 25 nM incubated for 48 hrs by Hoechst staining based fluorescent microscopy", "assay_type": "functional, cell-based", "how_it_was_run": "as §1"}, "A549 [5]": {"system": "A549", "assay": "Induction of apoptosis in human A549 cells assessed as caspase-3 activation at 50 nM incubated for 48 hrs by ELISA method", "assay_type": "functional", "how_it_was_run": "(§2)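 A549 cells treated 48 h at 25 or 50 nM, with CA-4 at 50 nM as reference. Cells pelleted, PBS-washed, lysed 15 min and centrifuged. Supernatant assayed with a colorimetric caspase-3 kit. Mean ± SD from two experiments, each in triplicate.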"}, "A549 [6]": {"system": "A549", "assay": "Induction of mitochondrial membrane potential loss in human A549 cells at 25 nM incubated for 48 hrs by JC1 dye staining based fluorescence assay", "assay_type": "functional, cell-based", "how_it_was_run": "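A549 cells exposed to 25 nM for 48 h, then loaded with JC-1 for 20 min at 37 °C. JC-1 green monomer emission (525 nm) compared with red aggregate emission (590 nm) to read depolarization. CA-4 at 25 nM included.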"}, "A549 [7]": {"system": "A549", "assay": "Induction of ROS generation in human A549 cells at 25 nM incubated for 48 hrs by DCFH-DA staining based fluorescence assay", "assay_type": "functional, cell-based", "how_it_was_run": "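A549 cells exposed to 25 nM for 48 h, then loaded with 5 μM DCFH-DA for 30 min at 37 °C. DCF fluorescence read at ex 485/em 530 nm. CA-4 at 25 nM run in parallel.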"}, "A549 [8]": {"system": "A549", "assay": "Induction of microtubule network disruption in human A549 cells at 25 nM incubated for 48 hrs by immunohistochemistry", "assay_type": "cell-based", "how_it_was_run": "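A549 cells on glass coverslips exposed to 25 nM for 48 h, with CA-4 at 25 nM in parallel. Fixed in 3% paraformaldehyde/0.02% glutaraldehyde and permeabilized in methanol overnight at 4 °C. Blocked with 1% BSA, stained with mouse anti-tubulin primary and FITC-labelled anti-mouse IgG, and examined by fluorescence microscopy for microtubule network integrity.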"}, "A549 [9]": {"system": "A549", "assay": "Induction of apoptosis in human A549 cells assessed as caspase-3 activation at 25 nM incubated for 48 hrs by ELISA method", "assay_type": "functional", "how_it_was_run": "as §2"}, "A549 [10]": {"system": "A549", "assay": "Cytotoxicity against human A549 cells after 48 hrs by MTT assay", "assay_type": "functional, cell-based", "conditions": "A549, 48 h", "how_it_was_run": "(§3)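 MTT assay. Cells seeded at 1×10^4 per well in DMEM with 10% FBS and grown 24 h at 37 °C under CO2. Compounds diluted in medium, vehicle control included, 48 h exposure. MTT (5 mg/mL stock) added for 4 h, formazan dissolved in DMSO, absorbance read at 570 nm. IC50 taken as the average of three independent experiments.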"}, "A549 [11]": {"system": "A549", "assay": "Induction of cell cycle arrest in human A549 cells assessed as accumulation at S phase at 50 nM after 48 hrs by propidium iodide staining based flow cytometry (reference value: 4.69%)", "assay_type": "functional"}, "HeLa": {"system": "HeLa", "assay": "Cytotoxicity against human HeLa cells after 48 hrs by MTT assay", "assay_type": "functional, cell-based", "how_it_was_run": "as §3"}, "Tubulin (Homo sapiens) [12]": {"target": "T1, Tubulin (Homo sapiens) (UniProt P68371+Q9H4B7+P0DPH7+P68366+Q13509+Q71U36+P04350+Q3ZCM7+P07437+P68363+Q9BQE3+Q6PEY2+Q13885+Q9BVA1+Q9BUF5)", "assay": "Binding affinity to tubulin (unknown origin) incubated for 60 mins by colchicine competition assay", "assay_type": "protein-complex assay", "how_it_was_run": "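Tubulin (3 μM) incubated with test agents (5, 10, 15, 20 μM) with and without 3 μM colchicine in 30 mM Tris buffer, 60 min at 37 °C. Tubulin–colchicine fluorescence read at ex 350/em 435 nm. Compound-alone signal subtracted from the compound+colchicine signal, Tris blank subtracted, values normalized to DMSO control. CA-4 positive control, taxol negative control.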"}, "Tubulin (Homo sapiens) [13]": {"target": "T1, Tubulin (Homo sapiens)", "assay": "Inhibition of tubulin (unknown origin) polymerization at 3 uM incubated for 1 hr by fluorescence assay", "assay_type": "protein-complex assay", "how_it_was_run": "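Fluorescence-reporter tubulin polymerization kit. PEM buffer with […], compounds at 3 μM final concentration. Fluorescence followed at ex 360/em 420 nm for 1 h at 37 °C. CA-4 positive control. Mean ± SD from two experiments, each in triplicate.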"}, "ACHN": {"system": "ACHN", "assay": "Cytotoxicity against human ACHN cells after 48 hrs by MTT assay", "assay_type": "functional, cell-based", "how_it_was_run": "as §3"}, "A549 [14]": {"system": "A549", "assay": "Induction of cell cycle arrest in human A549 cells assessed as accumulation at G0/G1 phase at 25 nM after 48 hrs by propidium iodide staining based flow cytometry (reference value: 87.75%)", "assay_type": "functional"}, "Tubulin": {"target": "Tubulin", "assay": "Inhibition of tubulin (unknown origin) polymerization incubated for 1 hr by fluorescence assay", "assay_type": "protein-complex assay, Homo sapiens"}, "A549 [15]": {"system": "A549", "assay": "Induction of cell cycle arrest in human A549 cells assessed as accumulation at G2/M phase at 25 nM after 48 hrs by propidium iodide staining based flow cytometry (reference value: 6.15%)", "assay_type": "functional"}, "HepG2": {"system": "HepG2", "assay": "Cytotoxicity against human HepG2 cells after 48 hrs by MTT assay", "assay_type": "functional, cell-based", "conditions": "HepG2, 48 h", "how_it_was_run": "as §3"}, "MCF7": {"system": "MCF7", "assay": "Cytotoxicity against human MCF7 cells after 48 hrs by MTT assay", "assay_type": "functional, cell-based", "conditions": "MCF7, 48 h", "how_it_was_run": "as §3"}, "A549 [16]": {"system": "A549", "assay": "Induction of cell cycle arrest in human A549 cells assessed as accumulation at subG1 phase at 25 nM after 48 hrs by propidium iodide staining based flow cytometry (reference value: 1.41%)", "assay_type": "functional"}, "A549 [17]": {"system": "A549", "assay": "Induction of cell cycle arrest in human A549 cells assessed as accumulation at S phase at 25 nM after 48 hrs by propidium iodide staining based flow cytometry (reference value: 4.69%)", "assay_type": "functional"}, "A549 [18]": {"system": "A549", "assay": "Induction of apoptosis in human A549 cells assessed as chromatin condensation at 25 nM incubated for 48 hrs by Hoechst staining based fluorescent microscopy", "assay_type": "functional, cell-based", "how_it_was_run": "as §1"}, "A549 [19]": {"system": "A549", "assay": "Induction of cell cycle arrest in human A549 cells assessed as accumulation at G2/M phase at 50 nM after 48 hrs by propidium iodide staining based flow cytometry (reference value: 6.15%)", "assay_type": "functional"}, "A549 [20]": {"system": "A549", "assay": "Induction of cell cycle arrest in human A549 cells assessed as accumulation at subG1 phase at 50 nM after 48 hrs by propidium iodide staining based flow cytometry (reference value: 1.41%)", "assay_type": "functional"}}, "note": "The source made the active and inactive calls. The calls are words filed in the database; no cut-off is given here.", "data": [{"smiles": "COc1ccc(Cn2cc(C(=O)Nc3cc(/C=C\\c4cc(OC)c(OC)c(OC)c4)cc(OC)c3OC)nn2)cc1", "values": [{"measurement": "Activity", "setting": "A549 [1]", "result": "Active"}, {"measurement": "Activity", "setting": "A549 [2]", "result": 62.01, "unit": "%"}, {"measurement": "Activity", "setting": "A549 [3]", "result": "Active"}, {"measurement": "Activity", "setting": "A549 [4]", "result": "Active"}, {"measurement": "fold change (FC)", "setting": "A549 [5]", "result": 3}, {"measurement": "Activity", "setting": "A549 [6]", "result": "Active"}, {"measurement": "Activity", "setting": "A549 [7]", "result": "Active"}, {"measurement": "Activity", "setting": "A549 [8]", "result": "Active"}, {"measurement": "fold change (FC)", "setting": "A549 [9]", "result": 3}, {"measurement": "IC50", "setting": "A549 [10]", "result": 44, "unit": "nM"}, {"measurement": "Activity", "setting": "A549 [11]", "result": 7.9, "unit": "%"}, {"measurement": "IC50", "setting": "HeLa", "result": 81, "unit": "nM"}, {"measurement": "Activity", "setting": "Tubulin (Homo sapiens) [12]", "result": "Active"}, {"measurement": "inhibition", "setting": "Tubulin (Homo sapiens) [13]", "result": 70.9, "unit": "%"}, {"measurement": "IC50", "setting": "ACHN", "result": 1700, "unit": "nM"}, {"measurement": "Activity", "setting": "A549 [14]", "result": 69.59, "unit": "%"}, {"measurement": "IC50", "setting": "Tubulin", "result": 950, "unit": "nM"}, {"measurement": "Activity", "setting": "A549 [15]", "result": 21.37, "unit": "%"}, {"measurement": "IC50", "setting": "HepG2", "result": 98, "unit": "nM"}, {"measurement": "IC50", "setting": "MCF7", "result": 818, "unit": "nM"}, {"measurement": "Activity", "setting": "A549 [16]", "result": 1.2, "unit": "%"}, {"measurement": "Activity", "setting": "A549 [17]", "result": 7.84, "unit": "%"}, {"measurement": "Activity", "setting": "A549 [18]", "result": "Active"}, {"measurement": "Activity", "setting": "A549 [19]", "result": 26.63, "unit": "%"}, {"measurement": "Activity", "setting": "A549 [20]", "result": 3.46, "unit": "%"}]}]}
